Consider 22 molecules from ChEMBL document CHEMBL2384986, “Re-evolution of the 2-phenylquinolines: ligand-based design, synthesis, and biological evaluation of a potent new class of Staphylococcus aureus NorA efflux pump inhibitors to combat antimicrobial resistance” (J Med Chem, 2013).

Molecules are shown by their SMILES. Activity calls are given as the source filed them. The calls are words filed in the database; no cut-off is given here.

The target of test [1] is T1, Quinolone resistance protein NorA (Staphylococcus aureus) (UniProt P0A0J7).
T1 sequence (whole entry): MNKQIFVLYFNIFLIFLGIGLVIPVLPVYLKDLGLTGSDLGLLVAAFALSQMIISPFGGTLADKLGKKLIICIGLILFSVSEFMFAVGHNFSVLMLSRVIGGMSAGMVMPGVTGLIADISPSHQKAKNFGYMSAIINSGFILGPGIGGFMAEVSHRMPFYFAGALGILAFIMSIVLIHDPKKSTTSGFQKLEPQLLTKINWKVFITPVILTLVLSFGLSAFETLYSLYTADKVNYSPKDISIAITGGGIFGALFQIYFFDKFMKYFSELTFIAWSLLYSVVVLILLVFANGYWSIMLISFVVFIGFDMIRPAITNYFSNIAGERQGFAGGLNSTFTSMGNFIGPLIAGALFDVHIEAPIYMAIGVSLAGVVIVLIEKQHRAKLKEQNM
The test is described as follows: Inhibition of NorA in Staphylococcus aureus 1199B harboring grlA A116E mutant assessed as inhibition of ethidium bromide efflux at 50 uM measured for 5 mins by fluorometric analysis relative to control. The essentials:
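EtBr loss from SA-1199B (norA overexpressing, GrlA A116E) measured fluorometrically with inhibitor at 50 μM, compared with no-inhibitor control. Read-out is mean total efflux over a 5 min time course, expressed as percent reduction in efflux. Usually run in duplicate.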

Test [2] has as its target Quinolone resistance protein NorA (Staphylococcus aureus, UniProt P0A0J7). The test is described as follows: Inhibition of NorA in Staphylococcus aureus 1199B harboring grlA A116E mutant assessed as inhibition of ethidium bromide efflux measured for 5 mins by fluorometric analysis. The essentials: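 Fluorometric EtBr efflux assay in SA-1199B (norA overexpressing, GrlA A116E) over a 5 min time course, compared with no-inhibitor control. Increasing inhibitor concentrations were tested, and IC50 was read by inspection of the dose-response plots. Usually run in duplicate.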

Test [3] concerns Staphylococcus aureus. The test is described as follows: Antibacterial activity against Staphylococcus aureus 1199B overexpressing NorA and grlA A116E mutant assessed as growth inhibition by microdilution method. Format: functional. Put shortly: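 Broth microdilution MIC per CLSI guidelines for intrinsic antistaphylococcal activity; highest concentration tested 100 μg/mL. SA-1199 is the norA wild-type parent, SA-1199B overexpresses norA and carries GrlA A116E, and SA-K2378 overexpresses norA from multicopy plasmid pCU1 in the norA-deleted SA-K1902 background.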
On the technique in general: Dilution methods test growth across graded concentrations, often in twofold steps.

Test [4] addresses T1, Quinolone resistance protein NorA (Staphylococcus aureus). The test is described as follows: Inhibition of NorA in Staphylococcus aureus ATCC 25923 assessed as reduction of ciprofloxacin MIC at 0.78 to 100 ug/mL. The essentials:
(§1)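 Ciprofloxacin MIC determined by CLSI broth microdilution, alone and combined with scalar dilutions of freshly prepared test compound; checkerboard combination format. Strains: ATCC 25923 (wild type), SA-1199 (norA wt), SA-1199B (norA overexpressing, GrlA A116E), SA-K2378 (norA on multicopy pCU1) and SA-K1902 (norA-deleted).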

Test [5] shares this target. Briefly: Inhibition of NorA in Staphylococcus aureus K2378 assessed as reduction of ciprofloxacin MIC at 0.78 to 100 ug/mL relative to control. Put shortly: as §1
The test system of test [6] is Staphylococcus aureus. The test is described as follows: Reduction of ciprofloxacin MIC in norA-deficient Staphylococcus aureus K1902 at 0.78 to 100 ug/mL. Format: functional, organism-based. Put shortly: as §1
The test system of test [7] is Staphylococcus aureus. The test is described as follows: Antibacterial activity against Staphylococcus aureus 1199 harboring wild type norA assessed as growth inhibition by microdilution method.
Test [8] addresses T1, Quinolone resistance protein NorA (Staphylococcus aureus). The test is described as follows: Inhibition of wild type NorA in Staphylococcus aureus 1199 assessed as reduction of ciprofloxacin MIC at 0.78 to 100 ug/mL. The essentials:
as §1

Broadly, the inhibition is the drop in the measured response relative to a control, in per cent. A word on the IC50: it is the concentration that inhibits the measured activity by half. For orientation: MIC means the least concentration at which growth counts as inhibited.

`CCCOc1ccc(-c2cc(OCCN(Cc3ccccc3)Cc3ccccc3)c3ccccc3n2)cc1`: the inhibition in test [1] is 0%.

For `CCCOc1ccc(-c2cc(OCCC(C)C)c3ccccc3n2)cc1`, in test [1], the inhibition came out at 33.2%.

Regarding `CCCOc1ccc(-c2cc(OCCN3C(=O)c4ccccc4C3=O)c3ccccc3n2)cc1`, the inhibition in test [1] stood at 8.3%.

As to `CCCOc1ccc(-c2cc(OC(C)CN(C)C)c3ccccc3n2)cc1` (racemic), the IC50 in test [2] was 13.3 µM. Besides, the MIC with Staphylococcus aureus [3] is more than 200 µM. Besides, the inhibition in test [1] amounted to 86.2%.

Regarding `CCCOc1ccc(-c2cc(OCCN)c3ccccc3n2)cc1`, the concentration for half-maximal inhibition (IC50) in test [2] stood at 9.3 µM. Besides, in the test with Staphylococcus aureus [3], the MIC is more than 310 µM. In addition, the inhibition in test [1] worked out at 96.1%.

Take `CCCOc1ccc(-c2cc(OC3CCCN(C)C3)c3ccccc3n2)cc1` (stereo unspecified): the inhibition entry in test [4] and in test [8] was “inactive” each time. In addition, the IC50 in test [2] is 8 µM. Besides, the fold change (FC) in test [5] turned out to be 4. Further, the MIC in the test with Staphylococcus aureus [3] was more than 200 µM; in the test on Staphylococcus aureus [7], more than 100 µg/mL. For the same molecule, in the test on Staphylococcus aureus [6], the result was inactive. Moreover, the inhibition in test [1] is 88.2%.

`CCCOc1ccc(-c2cc(OCCN(CC)Cc3ccccc3)c3ccccc3n2)cc1`: the MIC in the test on Staphylococcus aureus [3] was more than 200 µM. Moreover, the inhibition in test [1] was 72.5%.

Consider `CCCCN(CCCC)CCOc1cc(-c2ccc(OCCC)cc2)nc2ccccc12`, for which the IC50 in test [2] worked out at 9.2 µM. For the same molecule, the MIC with Staphylococcus aureus [3] is more than 200 µM. In addition, the inhibition in test [1] was 88.6%.

Regarding `CCCOc1ccc(-c2cc(OCCN(C)C)c3ccccc3n2)cc1`, the IC50 in test [2] stood at 9.9 µM. In the test on Staphylococcus aureus [3], the MIC is more than 249 µM. Further, the inhibition in test [1] was determined as 92%.

Consider `CCCOc1ccc(-c2cc(OCCN3CCCC3)c3ccccc3n2)cc1`, for which the IC50 in test [2] is 9.3 µM. Moreover, the MIC in the test with Staphylococcus aureus [3] is more than 200 µM. Also, the inhibition in test [1] was found to be 94.2%.

As to `CCCOc1ccc(-c2cc(OCCn3cccc3)c3ccccc3n2)cc1`, the inhibition in test [1] worked out at 4.1%.

For `CCCOc1ccc(-c2cc(OCCN3CCC4(CC3)OCCO4)c3ccccc3n2)cc1`, the inhibition entry in test [4] and in test [8] was “inactive” each time. Besides, the IC50 in test [2] worked out at 8.5 µM. In addition, the fold change (FC) in test [5] was 4. The MIC in the test with Staphylococcus aureus [3] is more than 200 µM; with Staphylococcus aureus [7] it was more than 100 µg/mL. In the test on Staphylococcus aureus [6], the outcome was inactive. In addition, the inhibition in test [1] was found to be 80.4%.

For the molecule `Fc1ccc([C@H]2CCNC[C@@H]2COc2ccc3c(c2)OCO3)cc1`, the inhibition in test [1] stood at 85%.

On to `CCCOc1ccc(-c2cc(OCCN3CCSCC3)c3ccccc3n2)cc1`, for which the inhibition in test [1] is 57.7%.

As for `CCCOc1ccc(-c2cc(OCCN3CCC(=O)CC3)c3ccccc3n2)cc1`, the MIC in the test with Staphylococcus aureus [3] is more than 200 µM. The inhibition in test [1] was found to be 71.7%.

Regarding `CCCOc1ccc(-c2cc(OCCN3CCc4cc(OC)c(OC)cc4C3)c3ccccc3n2)cc1`, the inhibition in test [1] stood at 79.6%.

`CCCOc1ccc(-c2cc(OCc3ccccn3)c3ccccc3n2)cc1`: the inhibition in test [1] worked out at 19.6%.

On to `CCCOc1ccc(-c2cc(OCCN3CCOCC3)c3ccccc3n2)cc1`, for which, in test [2], the IC50 came to 10.7 µM. For the same molecule, in the test with Staphylococcus aureus [3], the MIC is more than 200 µM. Further, the inhibition in test [1] is 86.9%.

Take `CCCOc1ccc(-c2cc(OCC(C)N(C)C)c3ccccc3n2)cc1.Cl` (stereo unspecified): the inhibition result in test [4] and in test [8] was “inactive” each time. Also, the IC50 in test [2] was found to be 7.5 µM. Also, the fold change (FC) in test [5] turned out to be 4. Also, the results for the MIC with Staphylococcus aureus [3] and in the test with Staphylococcus aureus [7] were more than 200 µM and more than 100 µg/mL, respectively. Further, the outcome with Staphylococcus aureus [6] was inactive. Also, the inhibition in test [1] is 90.4%.

Turning to `CCCOc1ccc(-c2cc(OC3CN4CCC3CC4)c3ccccc3n2)cc1` (stereo unspecified), in test [2], the IC50 was 14.8 µM. Moreover, the MIC in the test with Staphylococcus aureus [3] is more than 200 µM. Also, the inhibition in test [1] is 91.3%.

In the case of `CCCOc1ccc(-c2cc(OCCN3CCc4ccccc4C3)c3ccccc3n2)cc1`, the inhibition in test [1] was found to be 67.9%.

For `CCCOc1ccc(-c2cc(OCCN3CCN(C)CC3)c3ccccc3n2)cc1`, the IC50 in test [2] turned out to be 9.7 µM. The MIC in the test on Staphylococcus aureus [3] was more than 200 µM. In test [1], the inhibition was 91%.
